In PMC3947009 (ACS Chemical Biology, 2013):
“And” between values parts separate entries of the source, which are not always exact repeats. Equal entries are not always repeated.

Target: GluA2 LBD (S1S2J, rat GluA2-flop subunit, N754S) (Rattus norvegicus, UniProt P19491, DEL528-650/N775S/S652T/V651G)
Format: biochemical
In short: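 Trypsin-detagged LBD (residues N392-K506/P632-S775, GT linker) from E. coli Origami B(DE3), purified by ion exchange and sizing. Protein 0.017–0.1 mM in 10 mM glutamate, 25 mM NaCl, 25 mM Tris-Cl pH 7, with modulator from DMSO (1 µL per 30 µL); kept at 4 °C; synchrotron SAXS. Dimer fraction fit with monomer/dimer form factors (1FTJ); EC50 from dimerization curves; constants from simultaneous one- or two-site equilibrium fits.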

| EC50 [µM] | Kd | fold lower EC50 for dimerization than HFMZ (CYTZ vs HFMZ) [×] | fold lower EC50 for dimerization than TCMZ (CYTZ vs TCMZ) [×] | Structure (SMILES) |
| --- | --- | --- | --- | --- |
| 2000 to 5000 | ~5 µM | – | – | NS(=O)(=O)c1cc2c(cc1C(F)(F)F)NCNS2(=O)=O [HFMZ, hydroflumethiazide] |
| 100 to 200 | ~5 µM | 20 | 10 | NS(=O)(=O)c1cc2c(cc1Cl)NC(C1CC3C=CC1C3)NS2(=O)=O (centres unmarked) [CYTZ, cyclothiazide] |
| 1000 to 2000 | 46.8 µM and ~50 µM | – | – | NS(=O)(=O)c1cc2c(cc1Cl)NC(C(Cl)Cl)NS2(=O)=O (centres unmarked) [TCMZ, trichlormethiazide] |
